Measurements reported in ChEMBL document CHEMBL4393705, “New chalcone-sulfonamide hybrids exhibiting anticancer and antituberculosis activity” (Eur J Med Chem, 2019).
Converted amounts (≈) assume the structure as drawn.

Assays:
Staphylococcus aureus = assay: Antibacterial activity against Staphylococcus aureus measured every 120 mins for 36 hrs by LB broth two-fold serial dilution method; type: functional
Summary of the method: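 Panel of 12 laboratory and clinical S. aureus strains with varied drug-susceptibility patterns. Compounds were two-fold serially diluted in LB broth from a maximum of 32 mg/L. Growth was followed by OD600 every 120 min for 36 h. Vancomycin was the positive control, and runs were in duplicate.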

NIH3T3 = assay: Cytotoxicity against mouse 3T3 cells assessed as cell viability measured after 48 hrs by MTT assay; type: cell-based; settings: nih3t3, 48 h
Summary of the method: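 3T3 fibroblasts in DMEM with 10% FBS and penicillin-streptomycin, seeded at 10^4 cells/well 24 h prior. Exposed 48 h to two-fold serial dilutions from a 100 mg/mL DMSO stock. MTT (5 mg/mL in PBS) added for 1.5 h, formazan dissolved in DMSO, read at 530 nm. Duplicate runs on different days. Value interpolated between DMSO (100%) and cycloheximide (0%) controls.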

HCT-116 = assay: Anticancer activity against human HCT116 cells assessed as tumour cell growth at 10 uM after 48 hrs by SRB assay relative to control; type: functional
Summary of the method: (§1)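 NCI 60-line primary screen at a single 10 μM dose in RPMI-1640 with 5% FBS and 2 mM L-glutamine. Cells were preincubated 24 h at 37 °C in 5% CO₂, with time-zero plates fixed with TCA. Compounds (DMSO, diluted in gentamicin medium) were incubated 48 h, then cells TCA-fixed and stained with 0.4% SRB (A515). Growth percent was derived from time-zero, control and treated absorbances.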

[1] = Selectivity index, ratio of LC50 for mouse 3T3 cells to MIC for Mycobacterium tuberculosis H37Rv ATCC27294; type: toxicity; settings: read-out: Selectivity Index
[2] = tested on: Mycolicibacterium smegmatis; assay: Antibacterial activity against Mycobacterium smegmatis MC2 155 measured after 48 hrs by agar dilution SPOTi assay; type: functional; settings: MC2 155, 48 h
Summary of the method: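 SPOTi agar dilution on Middlebrook 7H10 without OADC. Cells were passaged in Middlebrook 7H9 and then spotted. Compounds were tested at 100, 50, 20, 10 and 5 mg/L, with kanamycin as positive control. Plates were incubated 48 h at 37°C. MIC was taken as the lowest concentration with no visible growth.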

[3] = tested on: Mycobacterium tuberculosis; assay: Antitubercular activity against Mycobacterium tuberculosis H37Rv ATCC27294 measured after 2-3 weeks by agar dilution SPOTi assay; type: functional; settings: H37Rv ATCC 27294
Summary of the method: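 Agar dilution SPOTi on Middlebrook 7H10 with 0.5% glycerol and 10% OADC. Final compound levels 50, 20, 10, 5, 2 mg/L, added from DMSO dilutions. 2 µL of a 10^6 CFU/mL inoculum from a 4-week Löwenstein-Jensen culture spotted per well, incubated 2-3 weeks at 37°C. MIC is the lowest concentration with no visible growth. Repeated on a separate day; isoniazid was the reference.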

K562 = assay: Anticancer activity against human K562 cells assessed as tumour cell growth at 10 uM after 48 hrs by SRB assay relative to control; type: functional; summary of the method: as §1
HL-60 = assay: Anticancer activity against human HL60 cells assessed as tumour cell growth at 10 uM after 48 hrs by SRB assay relative to control; type: functional; summary of the method: as §1
M14 = assay: Anticancer activity against human M14 cells assessed as tumour cell growth at 10 uM after 48 hrs by SRB assay relative to control; type: functional; summary of the method: as §1
SR = assay: Anticancer activity against human SR cells assessed as tumour cell growth at 10 uM after 48 hrs by SRB assay relative to control; type: functional; summary of the method: as §1

Structure (SMILES) | MIC (Staphylococcus aureus) [µM] | LC50 (NIH3T3) [µM] | Activity (HCT-116) [%] | selectivity ratio [1] | MIC [2] [µM] | MIC [3] [µM] | Activity (K562) [%] | Activity (HL-60) [%] | Activity (M14) [%] | Activity (SR) [%]
COc1ccc(C(=O)/C=C/c2ccc(C)cc2)cc1S(=O)(=O)Nc1c(N)nc(SC)[nH]c1=O | > 57 | 7.2 | 10.78 | 0.18 | > 175 | 41 (≈ 19.9 µg/mL) | 38.79 |  |  | 
COc1ccc(C(=O)/C=C/c2ccc(C)cc2)cc1S(N)(=O)=O | > 57 | 4.3 |  | 0.14 | > 175 | 30 (≈ 9.94 µg/mL) | 3.04 |  |  | 
COc1ccc(C(=O)/C=C/c2ccccc2)cc1S(=O)(=O)Nc1c(N)nc(SC)[nH]c1=O | > 57 | 17 | 35.18 | 0.4 | > 175 | 42 (≈ 19.8 µg/mL) | 35.63 |  |  | 
COc1ccc(C(C)=O)cc1S(N)(=O)=O | > 57 | > 2700 |  |  | > 175 | > 218 |  | 74.74 |  | 
COc1ccc(C(C)=O)cc1S(=O)(=O)Nc1c(N)nc(SC)[nH]c1=O | > 57 | > 1600 |  |  | > 175 | > 130 |  |  | 94.85 | 
NNC(=O)c1ccncc1 [ISONIAZID] |  |  |  |  |  | 0.36 (≈ 0.0494 µg/mL) |  |  |  | 
COc1ccc(C(=O)/C=C/c2cc(OC)c(OC)c(OC)c2)cc1S(=O)(=O)Nc1c(N)nc(SC)[nH]c1=O | > 57 | 2.1 |  |  | > 175 | > 89 |  |  |  | 
COc1ccc(C(=O)/C=C/c2ccc3c(c2)OCO3)cc1S(=O)(=O)Nc1c(N)nc(SC)[nH]c1=O | > 57 | 7.1 | 18.36 |  | > 175 | > 97 | 53.79 |  |  | 
COc1ccc(C(=O)/C=C/c2ccccc2)cc1S(N)(=O)=O | > 57 | 7.7 |  | 0.48 | > 175 | 16 (≈ 5.08 µg/mL) | 7.9 |  |  | 
COc1ccc(/C=C/C(=O)c2ccc(OC)c(S(N)(=O)=O)c2)cc1 | > 57 | 96 |  |  | > 175 | > 144 | 38.78 |  |  | 28.1
C[C@@H]1C[C@@H]([C@H](O)CC2CC(=O)NC(=O)C2)C(=O)[C@@H](C)C1 [CYCLOHEXIMIDE] |  | < 2.2 |  |  |  |  |  |  |  | 
COc1ccc(C(=O)/C=C/c2ccc3c(c2)OCO3)cc1S(N)(=O)=O | > 57 | 132 | 19.22 |  | > 175 | > 138 | 44.59 |  |  | 
COc1ccc(/C=C/C(=O)c2ccc(OC)c(S(=O)(=O)Nc3c(N)nc(SC)[nH]c3=O)c2)cc1 | > 57 | 6.5 | 24.01 |  | > 175 | > 100 | 54.26 |  |  | 
COc1ccc(C(=O)/C=C/c2cc(OC)c(OC)c(OC)c2)cc1S(N)(=O)=O | > 57 | 2.4 |  |  | > 175 | > 123 |  |  |  | 
